CHRM4 antagonist – blocks acetylcholine activation of human M4 receptor. inhibition, % at 3 µM. CHO-hM4 cells, ACh EC80, Fluo-8 calcium fluorescence. 360,000 tested, 0.73% active;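 active = inhibition above its plate's cutoff, the mean inhibition of sample wells plus 3 SD, cut at about 27% in these data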;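 note: 0% = acetylcholine EC80 with DMSO and 100% = DMSO without agonist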
M4 PAM – CHRM4 positive allosteric modulation; 360,000 tested, 0.4% active; AID 624126; activation, % at 3 µM; P08173; CHO-K1 hM4/Gqi5, Fluo-8 calcium fluorescence, ACh EC20; 0% = ACh EC20, 100% = maximal ACh;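 active = activation above its plate's cutoff, the mean activation of sample wells plus 3 SD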
M4 ag – CHRM4 agonism in calcium assay. P08173. CHO-K1 hM4/Gqi5, Fluo-8 calcium fluorescence; vehicle 0%, full acetylcholine response 100%. activation, % at 3 µM. 360,000 tested, 0.14% active. AID 624127;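 active = activation above the run mean over all test wells plus 3 SD, cut at about 32% in these data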;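 note: peak over basal fluorescence ratio per well then scaled between controls; 0% = DMSO wells and 100% = acetylcholine at EC100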
M5 antag – antagonists of human muscarinic M5 receptor (CHRM5). P08912. CHO-hM5 cells, Fluo-8 calcium fluorescence, ACh EC80. inhibition, % at 3 µM. 360,000 tested, 0.59% active;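 active = inhibition above a per-plate cutoff, the mean of that plate's test compounds plus 3 SD, cut at about 27% in these data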;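 note: 0% = acetylcholine EC80 with DMSO and 100% = DMSO without agonist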
Target sequence (P08912 whole entry, looked up): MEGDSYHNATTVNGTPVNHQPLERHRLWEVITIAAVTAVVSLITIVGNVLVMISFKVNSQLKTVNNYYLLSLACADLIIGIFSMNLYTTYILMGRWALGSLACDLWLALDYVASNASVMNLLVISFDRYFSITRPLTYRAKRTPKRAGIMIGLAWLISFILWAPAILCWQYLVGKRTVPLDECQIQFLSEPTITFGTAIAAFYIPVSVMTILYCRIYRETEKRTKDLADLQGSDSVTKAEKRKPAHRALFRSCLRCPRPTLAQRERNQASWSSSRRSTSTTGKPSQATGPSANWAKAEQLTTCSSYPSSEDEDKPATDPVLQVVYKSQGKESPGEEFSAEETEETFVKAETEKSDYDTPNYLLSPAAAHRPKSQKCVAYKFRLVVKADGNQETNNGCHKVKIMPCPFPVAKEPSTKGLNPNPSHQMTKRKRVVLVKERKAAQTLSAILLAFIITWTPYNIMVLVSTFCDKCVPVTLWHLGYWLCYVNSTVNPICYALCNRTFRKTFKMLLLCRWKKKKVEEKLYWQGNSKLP
M5 PAM – positive allosteric modulators of human muscarinic M5 receptor; activation, % at 3 µM; CHO-K1 hM5, Fluo-8 calcium, ACh EC20 PAM; 0% = ACh EC20, 100% = ACh EC100; P08912; 360,000 tested, 0.3% active;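 active = activation above the run cutoff, the mean activation of all test compounds plus 3 SD, cut at about 18% in these data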
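system = human M5 receptor in CHO-K1 cells | reagent = EC20 acetylcholine as agonist stimulus | compound dosing = single-point, 3 µM nominal | incubation = Fluo-8 loading 80 min at 37 °C plus 30 min room temperature | detection = Fluo-8 calcium dye fluorescence, kinetic read | benchmarks = low control EC20 acetylcholine (0%), high control EC100 acetylcholine (100%)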
M5 ag – agonists of human muscarinic M5 receptor (CHRM5) | P08912 | activation, % at 3 µM | 360,000 tested, 0.19% active | CHO-K1 hM5 cells, Fluo-8 calcium fluorescence; 0% DMSO wells, 100% maximal acetylcholine response;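 active = activation above the run's mean over test compounds plus 3 SD, cut at about 23% in these data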;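 note: signal is peak over basal fluorescence ratio across the kinetic read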
The depositor's hits bear a star. An excerpt weighted towards active compounds, which were near 1.8% of everything screened.

SMILES | CHRM4 antagonist | M4 PAM | M4 ag | M5 antag | M5 PAM | M5 ag
COc1ccccc1C(CNC(=O)C(C)(C)Oc1ccc(Cl)cc1)N1CCCC1 (centres undefined) | 9.9 | -15.6 | 1.1 | 71.8* | -31.5 | -8.3
COc1ccc(NC(=O)C2(c3ccccc3)CCCC2)cc1 | 2.5 | -4.1 | -0.8 | 0.4 | -7.8 | -7.1
CCCC#CCN1CCN(C23CC4CC(CC(C4)C2)C3)CC1 | 27.9* | -11.4 | 1.4 | 15.3 | -11.8 | -6.6
CCOc1ccccc1N(C)C(=O)Cn1ncc2c([nH]c3ccc(C)cc32)c1=O | -5.4 | 5.3 | 1.4 | -13.9 | 11.9 | -2.4
COc1ccc(-c2nn(-c3ccccc3)cc2CNC[C@H]2O[C@@H](n3cnc4c(N)ncnc43)[C@H](O)[C@@H]2O)cc1 | -7.1 | -1.0 | 0.5 | -7.2 | 2.6 | -1.4
Cc1cc(C)n(-c2cccc(F)n2)n1 | 3.5 | 1.0 | 0.1 | -0.5 | 19.1* | 3.7
CN(C)CCNc1oc(COc2cccc(Cl)c2)nc1C#N | 15.2 | -4.3 | 0.8 | -5.5 | 4.3 | 1.1
CNc1nc(NCCOc2ccccc2)c2sccc2n1 | -13.8 | -7.9 | 30.5 | -0.3 | -9.5 | 7.9
Cc1ccc(O)c(C(=O)c2cnc(/N=C(\N)N(C)C)nc2)c1 | 38.4* | -21.0 | 1.6 | -5.9 | -1.0 | -8.1
COc1ccc(/C=C/C(=O)NCC(=O)N/N=C(/CCC(=O)O)c2ccccc2)cc1 | 29.7* | -2.6 | 3.6 | 4.9 | -0.7 | 2.9
O=C(NCCN1CCOCC1)N1c2ccccc2Sc2ccccc21 | 37.8* | -15.3 | 0.8 | 59.2* | -29.2 | -13.0
CC(=O)Nc1ccc(OCC(=O)c2ccc(C)cc2C)cc1 | 2.4 | -3.4 | 2.6 | -0.5 | 3.2 | 2.8
COc1cccc(-c2cnc(C(O)c3cccc(F)c3)[nH]2)c1 (centres undefined) | -4.1 | -3.4 | 1.2 | -3.0 | 1.0 | 0.5
O=C(NCCNC(=O)c1ccccc1)c1ccccc1 | -6.6 | 12.0 | 1.1 | 3.2 | -7.2 | -0.3
O=C(Cn1cnc2ccccc21)Nc1cccc(S(=O)(=O)N2CCCC2)c1 | 6.9 | -0.1 | 1.9 | -2.6 | -0.3 | -10.6
CCOC(=O)C1CCN(C(=O)COC(=O)/C=C/c2ccccc2)CC1 | -12.8 | 8.8 | 2.2 | -2.6 | 3.0 | 7.2
O=C(COC(=O)C1CCC(=O)N1)Nc1ccccc1Br (centres undefined) | -14.5 | -2.6 | 0.2 | 1.7 | 21.4* | 0.3
Cc1ccc(CSCC(=O)Nc2ccccc2C(=O)O)cc1 | -4.4 | 15.0* | -0.7 | -6.1 | 7.5 | 4.3
Cc1ccc(NC(=O)C2CCN(S(=O)(=O)c3cc([N+](=O)[O-])ccc3Cl)CC2)nc1 | 21.4 | -9.4 | 15.9 | 18.2 | -20.6 | 0.9
C=CCn1c(SCc2ccc(C(=O)Nc3nccs3)cc2)nnc1-c1ccc(C)c(Cl)c1 | 19.7 | -15.7 | 9.1 | 26.9* | -16.1 | 0.8
CCOC(=O)Cc1cnc(NC(=O)CSc2nc(C(C)C)cc(=O)[nH]2)s1 | 0.5 | 3.6 | 0.3 | 11.8 | -6.0 | 0.1
N#CC1=C(N)OC2=C(C(=O)CC(c3ccccc3)C2)C1c1ccc2c(c1)OCO2 (centres undefined) | 38.0* | -15.2 | 0.5 | 16.0 | -18.2 | -8.0
C[C@@H]1CC=C[C@H]2[C@H]1C(=O)N(Cc1ccccc1)[C@H]2c1ccc2ccccc2c1Br | -7.9 | 2.3 | 0.1 | 0.4 | 22.1* | 0.8
Cc1csc2ncnc(N3CCN(S(=O)(=O)c4cccc(C(F)(F)F)c4)CC3)c12 | 25.9 | -13.1 | 14.0 | 44.0* | -17.5 | 1.4
O=C(CC1NCCNC1=O)Nc1ccccc1 (centres undefined) | -6.8 | 8.4 | 2.0 | 3.2 | 2.4 | -0.7
SMILES | CHRM4 antagonist | M4 PAM | M4 ag | M5 antag | M5 PAM | M5 ag
CCc1nc2ccc(C(=O)N(C)Cc3ccco3)cn2c1N(C)Cc1ccc(OC)cc1 | -7.3 | -4.8 | 4.1 | 0.1 | -10.8 | -2.5
CCc1cnc(Nc2nc(C(N)c3ccccc3Cl)cs2)nc1 (centres undefined) | -18.7 | 3.5 | 6.9 | 4.3 | 1.0 | 4.4
COc1ccccc1CNc1nc(NCc2cccc(OC)c2OC)c2sccc2n1 | 21.5 | -12.1 | 15.8 | 31.1* | -20.0 | 2.4
Cc1c(Br)c([N+](=O)[O-])nn1C(C)C(=O)N1CCc2ccccc2C1 (centres undefined) | 54.8* | -14.2 | 1.0 | 20.7 | -13.5 | -8.2
O=C(Cc1cccs1)N1CCN(S(=O)(=O)c2ccc(Cl)c(C(F)(F)F)c2)CC1 | -12.6 | 13.7 | 1.8 | 0.1 | 5.6 | -0.2
S=c1[nH]nc(CN2CCCC2)n1Cc1ccccc1 | 19.3 | -14.0 | 1.3 | 9.3 | -6.8 | -18.0
Cc1[nH]c(C)c(S(=O)(=O)NCc2ccc(N(C)C)cc2)c1C(=O)N1CCCC1 | 2.5 | 17.5* | 0.7 | 15.6 | -2.9 | -7.8
CCOC(=O)[C@]12CCCC=C1N(Cc1ccco1)C(=O)[C@H](CC(=O)N1CCSCC1)C2 | 9.2 | 4.1 | -0.6 | 10.1 | 2.1 | 2.2
COc1cc2c(cc1OC)C(=O)N1[C@H]3c4ccccc4OC[C@@H]3[C@H](c3ccccc3)[C@]1(C)C(=O)N2 | -3.5 | 8.4 | 2.5 | 11.0 | -2.3 | 2.4
Cc1nc2sccn2c(=O)c1S(=O)(=O)N1CCN(c2ccccc2)CC1 | 61.4* | -17.0 | 0.2 | 8.1 | -7.7 | -1.2
CC(=O)c1cccc(NC(=O)C2Cc3c(-c4cccc(C(N)=O)c4)ccnc3O2)c1 (centres undefined) | -1.2 | -4.0 | 4.7 | -0.1 | -4.9 | 1.2
Cc1cc2cc3c(cc2nc1SCC(=O)OC(C)C)OCO3 | -7.6 | 23.6* | 0.7 | -6.5 | 2.9 | -1.3
CCOC(=O)C(=O)Nc1ccc(OCc2ccccc2)cc1 | -2.7 | -4.4 | 7.1 | 12.9 | -10.3 | 2.1
CCN(Cc1ccccc1)C(=O)C1CCN(C(=O)Nc2ccccc2)CC1 | 3.4 | 1.8 | 1.9 | 18.3 | -6.5 | -0.7
CCSc1nc2cc(S(=O)(=O)N3CCOCC3)ccc2o1 | -0.2 | 0.0 | 1.0 | 6.3 | 5.2 | -2.4
O=C(COC(=O)C1CC2C=CC1C2)Nc1cccc(S(=O)(=O)N2CCCCCC2)c1 (centres undefined) | 22.5 | -12.9 | 17.1 | 31.2* | -19.7 | 3.8
Cc1ccc(S(=O)(=O)N2CCN(C(=O)C3CCN(c4ncnc5sc(C)c(C)c45)CC3)CC2)c(C)c1 | -4.1 | 26.4* | 2.5 | 0.2 | 4.8 | 3.3
CC1CC(C)(C)CC2(C1)NC(=O)N(CC(=O)Nc1ccc3c(c1)OCO3)C2=O (centres undefined) | -4.7 | 2.7 | 1.2 | 5.3 | -3.0 | 0.5

Screening data deposited in PubChem BioAssay by The Scripps Research Institute Molecular Screening Center.
